Test results published in ChEMBL document CHEMBL1148479, “Antineoplastic agents. 520. Isolation and structure of irciniastatins A and B from the Indo-Pacific marine sponge Ircinia ramosa” (2004).
≈ marks a conversion by molar mass, not a printed value.

Key:
Type in all cases: functional
BXPC-3 = test: Compound was tested for cancer cell line growth inhibition against human pancreas (BXPC-3) cell line
In short: (§1)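 NCI sulforhodamine B protocol. Cells in 5% fetal bovine serum/RPMI1640 are seeded in 96-well plates and incubated 24 h, then exposed to serial compound dilutions for 48 h. Cells are fixed with trichloroacetic acid, stained with SRB and read by microplate reader. GI50 is the concentration giving a 50% reduction in net protein increase, calculated from optical density.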

Cryptococcus neoformans = test: Compound was tested for minimum inhibitory concentration against Cryptococcus neoformans ATCC 90112
In short: (§2)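 Standard broth microdilution susceptibility method. The fungal test follows the M27-A yeast reference standard. MIC is the lowest concentration that inhibits all visible growth of the organism (optically clear wells).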

DU-145 = test: Compound was tested for cancer cell line growth inhibition against human prostate (DU-145) cell line; in short: as §1
HUVEC = test: Compound was tested for cancer cell line growth inhibition against human umbilical vein endothelial cells
KM-20L2 = test: Compound was tested for cancer cell line growth inhibition against human colon (KM20L2) cell line; in short: as §1
MCF7 = test: Compound was tested for cancer cell line growth inhibition against human breast (MCF-7) cell line; in short: as §1
NCI-H460 = test: Compound was tested for cancer cell line growth inhibition against lung cancer cells (NCI-H460); conditions: Homo sapiens; in short: as §1
Neisseria gonorrhoeae = test: Compound was tested for minimum inhibitory concentration against Neisseria gonorrhoeae ATCC 49226; in short: as §2
P388 = test: Compound was tested for cancer cell line growth inhibition against murine P388 leukemia cell line; conditions: Mus musculus
In short: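 Murine P388 leukemia cells are grown in 10% horse serum/Fisher medium for 24 h, then incubated 48 h with serial compound dilutions. Cells are counted on a particle counter, and ED50 for growth inhibition is calculated from the counts.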

SF-268 = test: Compound was tested for cancer cell line growth inhibition against human central nervous system (SF268) cell line; in short: as §1

C=C(C)CC(OC)[C@H](O)C(=O)N[C@@H](OC)[C@@H]1C[C@@H](O)C(C)(C)[C@@H](C[C@H](O)[C@@H](C)[C@H]2Cc3c(C)c(O)cc(O)c3C(=O)O2)O1 (stereo not given in full) [IRCINIASTATIN A] showed a GI50 (BXPC-3) of 0.5 ng/mL (≈ 0.82 nM), an MIC (Cryptococcus neoformans) of 16000 ng/mL (≈ 26200 nM) and a GI50 (DU-145) of 1.6 ng/mL (≈ 2.62 nM). For the same molecule, the GI50 (HUVEC) was < 0.5 ng/mL, the GI50 (KM-20L2) was 2.1 ng/mL (≈ 3.44 nM) and the GI50 (MCF7) was 0.66 ng/mL (≈ 1.08 nM). The GI50 (NCI-H460) was 0.73 ng/mL (≈ 1.2 nM), the MIC (Neisseria gonorrhoeae) was 64000 ng/mL (≈ 105000 nM) and the GI50 (P388) was 6 ng/mL (≈ 9.84 nM). For the same molecule, the GI50 (SF-268) was 1.2 ng/mL (≈ 1.97 nM).
